From ChEMBL document CHEMBL4715736, “Identification of anticancer agents based on the thieno[2,3-b]pyridine and 1H-pyrazole molecular scaffolds” (2016)

Columns and labels:
Assay type in all cases: functional
Settings in all cases: read-out: Activity
HCT-116 = assay: Growth inhibition of human HCT-116 cells assessed as cell growth at 10 uM incubated for 48 hrs by sulforhodamine B assay relative to control
How it was run: (§1)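 Submitted to the NCI Developmental Therapeutics Program for the NCI60 human tumour cell line panel. First screen at a single 10 µM concentration. Read-out is growth relative to untreated control cells set at 100%.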

COLO 205 = assay: Growth inhibition of human COLO 205 cells assessed as cell growth at 10 uM incubated for 48 hrs by sulforhodamine B assay relative to control
How it was run: (§2)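 NCI Developmental Therapeutics Program NCI60 panel. Compounds that were active in the 10 µM one-dose screen went on to dose–response testing. Growth at each concentration is expressed relative to untreated control (100%). GI50 (concentration giving 50% of maximal inhibition of proliferation) and TGI (concentration giving total growth inhibition) were derived from the curves.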

KM12 = assay: Growth inhibition of human KM12 cells assessed as cell growth at 10 uM incubated for 48 hrs by sulforhodamine B assay relative to control; how it was run: as §1
SK-MEL-5 = assay: Growth inhibition of human SK-MEL-5 cells assessed as cell growth at 10 uM incubated for 48 hrs by sulforhodamine B assay relative to control
How it was run: (§3)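 Run by the NCI Developmental Therapeutics Program as part of its 60-line human tumour panel. Each compound tested at a single 10 µM dose. Growth expressed as % relative to untreated control cells (100%).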

HCC 2998 = assay: Growth inhibition of human HCC 2998 cells assessed as cell growth at 10 uM incubated for 48 hrs by sulforhodamine B assay relative to control; how it was run: as §2
ACHN = assay: Growth inhibition of human ACHN cells assessed as cell growth at 10 uM incubated for 48 hrs by sulforhodamine B assay relative to control
How it was run: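 NCI Developmental Therapeutics Program NCI60 human tumour cell line panel, one-dose primary screen with every compound at 10 µM. Growth is expressed as % of untreated control cells (100%).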

OVCAR-5 = assay: Growth inhibition of human OVCAR-5 cells assessed as cell growth at 10 uM incubated for 48 hrs by sulforhodamine B assay relative to control; how it was run: as §3
SF-539 = assay: Growth inhibition of human SF-539 cells assessed as cell growth at 10 uM incubated for 48 hrs by sulforhodamine B assay relative to control; how it was run: as §3
MDA-MB-468 = assay: Growth inhibition of human MDA-MB-468 cells assessed as cell growth at 10 uM incubated for 48 hrs by sulforhodamine B assay relative to control; how it was run: as §1
M14 = assay: Growth inhibition of human M14 cells assessed as cell growth at 10 uM incubated for 48 hrs by sulforhodamine B assay relative to control; how it was run: as §1
IGROV-1 = assay: Growth inhibition of human IGROV-1 cells assessed as cell growth at 10 uM incubated for 48 hrs by sulforhodamine B assay relative to control; how it was run: as §1
LOX IMVI = assay: Growth inhibition of human LOX IMVI cells assessed as cell growth at 10 uM incubated for 48 hrs by sulforhodamine B assay relative to control; how it was run: as §1
NCI-H322M = assay: Growth inhibition of human NCI-H322M cells assessed as cell growth at 10 uM incubated for 48 hrs by sulforhodamine B assay relative to control; how it was run: as §1
HOP-92 = assay: Growth inhibition of human HOP-92 cells assessed as cell growth at 10 uM incubated for 48 hrs by sulforhodamine B assay relative to control; how it was run: as §1
A549 = assay: Growth inhibition of human A549/ATCC cells assessed as cell growth at 10 uM incubated for 48 hrs by sulforhodamine B assay relative to control; how it was run: as §2
Malme-3M = assay: Growth inhibition of human Malme-3M cells assessed as cell growth at 10 uM incubated for 48 hrs by sulforhodamine B assay relative to control; how it was run: as §1
UACC-257 = assay: Growth inhibition of human UACC-257 cells assessed as cell growth at 10 uM incubated for 48 hrs by sulforhodamine B assay relative to control; how it was run: as §3
OVCAR-4 = assay: Growth inhibition of human OVCAR-4 cells assessed as cell growth at 10 uM incubated for 48 hrs by sulforhodamine B assay relative to control; how it was run: as §3
T47D = assay: Growth inhibition of human T47D cells assessed as cell growth at 10 uM incubated for 48 hrs by sulforhodamine B assay relative to control; how it was run: as §3
SF-295 = assay: Growth inhibition of human SF-295 cells assessed as cell growth at 10 uM incubated for 48 hrs by sulforhodamine B assay relative to control; how it was run: as §3
CCRF-CEM = assay: Growth inhibition of human CCRF-CEM cells assessed as cell growth at 10 uM incubated for 48 hrs by sulforhodamine B assay relative to control; how it was run: as §2
OVCAR-8 = assay: Growth inhibition of human OVCAR-8 cells assessed as cell growth at 10 uM incubated for 48 hrs by sulforhodamine B assay relative to control; how it was run: as §3
OVCAR-3 = assay: Growth inhibition of human OVCAR-3 cells assessed as cell growth at 10 uM incubated for 48 hrs by sulforhodamine B assay relative to control; how it was run: as §3
NCI-H460 = assay: Growth inhibition of human NCI-H460 cells assessed as cell growth at 10 uM incubated for 48 hrs by sulforhodamine B assay relative to control; how it was run: as §1
RXF 393 = assay: Growth inhibition of human RXF 393 cells assessed as cell growth at 10 uM incubated for 48 hrs by sulforhodamine B assay relative to control; how it was run: as §3
UACC-62 = assay: Growth inhibition of human UACC-62 cells assessed as cell growth at 10 uM incubated for 48 hrs by sulforhodamine B assay relative to control; how it was run: as §3
RPMI-8226 = assay: Growth inhibition of human RPMI-8226 cells assessed as cell growth at 10 uM incubated for 48 hrs by sulforhodamine B assay relative to control; how it was run: as §3
MCF7 = assay: Growth inhibition of human MCF7 cells assessed as cell growth at 10 uM incubated for 48 hrs by sulforhodamine B assay relative to control; how it was run: as §1
SNB-19 = assay: Growth inhibition of human SNB-19 cells assessed as cell growth at 10 uM incubated for 48 hrs by sulforhodamine B assay relative to control; how it was run: as §3
SK-MEL-28 = assay: Growth inhibition of human SK-MEL-28 cells assessed as cell growth at 10 uM incubated for 48 hrs by sulforhodamine B assay relative to control; how it was run: as §3
SN12C = assay: Growth inhibition of human SN12C cells assessed as cell growth at 10 uM incubated for 48 hrs by sulforhodamine B assay relative to control; how it was run: as §3
HOP-62 = assay: Growth inhibition of human HOP-62 cells assessed as cell growth at 10 uM incubated for 48 hrs by sulforhodamine B assay relative to control; how it was run: as §1
U-251 = assay: Growth inhibition of human U-251 cells assessed as cell growth at 10 uM incubated for 48 hrs by sulforhodamine B assay relative to control; how it was run: as §3
NCI-H23 = assay: Growth inhibition of human NCI-H23 cells assessed as cell growth at 10 uM incubated for 48 hrs by sulforhodamine B assay relative to control; how it was run: as §1
DU-145 = assay: Growth inhibition of human DU-145 cells assessed as cell growth at 10 uM incubated for 48 hrs by sulforhodamine B assay relative to control; how it was run: as §2

Row | Structure (SMILES) | growth at 10 µM (HCT-116) [%] | growth at 10 µM (COLO 205) [%] | growth at 10 µM (KM12) [%] | growth at 10 µM (SK-MEL-5) [%] | growth at 10 µM (HCC 2998) [%] | growth at 10 µM (ACHN) [%] | growth at 10 µM (OVCAR-5) [%] | growth at 10 µM (SF-539) [%] | growth at 10 µM (MDA-MB-468) [%] | growth at 10 µM (M14) [%] | growth at 10 µM (IGROV-1) [%] | growth at 10 µM (LOX IMVI) [%] | growth at 10 µM (NCI-H322M) [%] | growth at 10 µM (HOP-92) [%] | growth at 10 µM (A549) [%] | growth at 10 µM (Malme-3M) [%] | growth at 10 µM (UACC-257) [%] | growth at 10 µM (OVCAR-4) [%] | growth at 10 µM (T47D) [%] | growth at 10 µM (SF-295) [%] | other results
1 | COc1ccc(S(=O)(=O)n2ccc(-c3ccc4c(c3)CCC(C)(C)O4)n2)cc1 | 68.3 | 107 | 81.9 | 42.6 | 88.9 | 104 | 109 | 103 | 36.6 | 86.5 | 90.8 | 79.5 | 101 | 61.4 | 74 | 110 | 57.4 | 52.3 | 46.7 | 47.7 | growth at 10 µM (CCRF-CEM): 58.9%; growth at 10 µM (OVCAR-8): 83.8%; growth at 10 µM (OVCAR-3): 81.2%; growth at 10 µM (NCI-H460): 75.4%; growth at 10 µM (RXF 393): 110%; growth at 10 µM (UACC-62): 50.5%; growth at 10 µM (RPMI-8226): 49.2%; growth at 10 µM (MCF7): 73.5%; growth at 10 µM (SNB-19): 87.1%; growth at 10 µM (SK-MEL-28): 98.3%; growth at 10 µM (SN12C): 97.5%; growth at 10 µM (HOP-62): 112%; growth at 10 µM (U-251): 84.2%; growth at 10 µM (NCI-H23): 59.6%
2 | CC1(C)CCc2cc(-c3ccn(S(=O)(=O)c4ccc(C(C)(C)C)cc4)n3)ccc2O1 | 73.1 | 118 | 90.5 | 78 | 98 | 87.8 | 99.6 | 91.2 | 52.5 | 91.3 | 93.3 | 96.5 | 95.6 | 73.2 | 74.6 | 105 | 63 | 63.2 | 84.9 | 82.6 | growth at 10 µM (DU-145): 70%; growth at 10 µM (CCRF-CEM): 74.4%; growth at 10 µM (OVCAR-8): 84.5%; growth at 10 µM (OVCAR-3): 91.8%; growth at 10 µM (NCI-H460): 82.9%; growth at 10 µM (UACC-62): 70.4%; growth at 10 µM (RPMI-8226): 65.1%; growth at 10 µM (MCF7): 95.7%; growth at 10 µM (SNB-19): 88.2%; growth at 10 µM (SK-MEL-28): 92.8%; growth at 10 µM (SN12C): 87.7%; growth at 10 µM (HOP-62): 120%; growth at 10 µM (U-251): 80.8%; growth at 10 µM (NCI-H23): 83.8%
